# Measured values of several laboratories.
# Compare with care: the assays were run in different laboratories. pIC50: −log10 of the molar value.
# Target: Voltage-gated inwardly rectifying potassium channel KCNH2 (KCNH2, Homo sapiens, UniProt Q12809)
Compound,effect on,mode,method,cells,pH,pIC50
CCOC(=O)C1=C(CN2CCC[C@@H]2C(=O)Nc2ccc(B(O)O)cc2)NC(c2nccs2)=N[C@H]1c1ccc(F)cc1Br,ion current,inhibitor,patch clamp,HEK293,pH 7.4,5.18
FC(F)(F)CN1CC(n2cc(Oc3ccn4nc(Cl)cc4n3)cn2)C1,ion current,inhibitor,patch clamp,,,< 4.52
C=CCn1c(=O)c2cnc(Nc3ccc(N4CCN(C)CC4)cc3)nc2n1-c1ccc2c(n1)[C@@](O)(CC)CC2,ion current,inhibitor,,,,< 4.52
Cc1ccc(OCC(=O)N[C@@H](Cc2c[nH]c3ccccc23)C(=O)OC(C)C)cc1,ion current,inhibitor,patch clamp,HEK293,,< 4.30
CC(C)(C)c1sc2ncnc(Oc3c(F)cccc3OC(F)(F)F)c2c1-c1ccc(Cl)cc1,ion current,inhibitor,patch clamp,,,~4.55
N=C(CC(O)c1cc2c(F)cc(F)cc2c2cc(C(F)(F)F)ccc12)Nc1ccc(Br)cc1 (centres unmarked),ligand displacement,,FP,,,5.71
NC/C(=C\F)COc1cccc(Cn2c(=S)[nH]c(=O)c3[nH]cnc32)c1,ion current,inhibitor,,,,< 4.00
Cc1ccc2c(c1)C(=O)[C@]1(O)CCN(c3ccc4nc(C)ccc4c3)C1=N2,ion current,inhibitor,,,,5.27
